Shown is part of a subset that was picked to be rich in hits.
INS-1E ATP HTS – INS-1E beta cell protection from cytokine death; INS-1E cytokine-induced death, ATP luminescence, 48 h; normalised: neutral wells 0, positive control 100; protection from cytokine-induced ATP loss, % at 10 µM; actives 0.1% (n = 20,000);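 active means mean replicate protection from cytokine-induced ATP loss at least 50% and at least 75% of replicates each reaching 50%; inconclusive means meets only one of the two criteria, mean or replicate share; inactive means fails both the mean and replicate share criteria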
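Assay system: INS-1E rat insulinoma cells. Amount: 8000 cells per well. Medium: phenol-red-free RPMI with 5% fetal bovine serum. Reagent: IL-1β, TNF-α and IFN-γ cytokine mix. Doses: one compound concentration, pin transfer. Schedule: 48 h co-treatment, 10 min post-lysis read. Detection: CellTiter-Glo luminescence measuring cellular ATP.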
A1 apoptosis 2 – A1 inhibition read as caspase activation. caspase activation, % (concentration not given with the values). MEF A1-2A-BIM cells, caspase-Glo luminescence, 3 h; percent of clofoctol response, DMSO zero. 24,000 tested, under 10 active. AID 2465; in the data active means caspase activation above about 5.9%; inconclusive means no clear call, values can overlap the other calls; inactive means below about 2.2%
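system = A1-2A-BIM-expressing MEF cells | quantity = 2500 MEF cells/well | dosing = 50 nL compound per well, pinned | schedule = overnight cell settling, then 3 h compound exposure, 37 °C | signal = luminescence from DEVD-luciferin Caspase-Glo reagent, 1:1 in 50 mM HEPES, 1 h RT | read-out = Caspase-3/7 activation, seen as rise in luminescence signal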
T cruzi intra – inhibitors of intracellular Trypanosoma cruzi. activity score (inhibition), % at 5.01 µM. actives 4.9% (n = 22,000). AID 651903. intracellular Trypanosoma cruzi in host cells, plate reader; in the data active means activity score above about 55%; inconclusive means no clear call, values can overlap the other calls;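 further: parasites and compound incubated about four days before reading; 0% = median of neutral control wells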
* marks the source's active call; other numbers are inactive results; ? = inconclusive; · = no result shown.

SMILES | INS-1E ATP HTS | A1 apoptosis 2 | T cruzi intra
C[C@@H]1CCCCO[C@H](CN(C)Cc2ccc(Cl)c(Cl)c2)[C@H](C)CN([C@@H](C)CO)C(=O)c2cc(NC(=O)Nc3ccc(C(F)(F)F)cc3)ccc2O1 | · | -0.7 | ·
O=C(C1=C[C@H](c2coc3ccccc3c2=O)C[C@H](OCCCCO)O1)N1CCCCCCC1 | · | 1.7 | ·
Cc1ccc(S(=O)(=O)Nc2cccc3c2O[C@@H](CN(C)Cc2ccc(C(=O)Nc4ccccc4N)cc2)[C@H](C)CN([C@@H](C)CO)C3=O)cc1 | -5.7 | · | 55.4*
C[C@H](CO)N1C[C@H](C)[C@@H](CN(C)Cc2ccc(C(=O)Nc3ccccc3N)cc2)Oc2c(cccc2N(C)C)C1=O | -1.1 | 2.8 | 6.5
COc1ccc(/C=N/NC(=O)c2ccccn2)cc1O | -5.5 | -10.0 | -21.3
C[C@H]1CN([C@@H](C)CO)C(=O)Cc2cc(NC(=O)Nc3ccc(C(F)(F)F)cc3)ccc2O[C@H]1CN(C)S(=O)(=O)c1ccc(Cl)cc1 | -23.2 | 1.5 | 52.0
O=C(CCCCC(=O)N/N=C/c1ccc(-c2cccc(Cl)c2)o1)NO | 148.7* | · | 19.1
Cc1ccsc1/C=N/NC(=O)CCCCCCC(=O)O | 4.5 | 2.1 | -4.8
O=C(NN=C1CCCCCC1)c1ccccn1 | 2.2 | 0.6 | -21.2
C[C@H](CO)N1C[C@H](C)[C@H](CN(C)S(=O)(=O)c2cccs2)Oc2ncc(C#Cc3ccccc3)cc2C1=O | · | 1.2 | 73.0*
C[C@@H]1CN([C@@H](C)CO)C(=O)c2cccc(NS(=O)(=O)c3ccc(Cl)cc3)c2O[C@@H]1CN(C)Cc1ccc(-c2ccccc2)cc1 | -73.3 | -0.4 | 63.1*
COc1ccc(Br)cc1/C=N/NC(=O)CCCCCC(=O)Nc1ccccc1O | -4.9 | -0.2 | 10.6
Cc1ccc(S(=O)(=O)Nc2ccc3c(c2)CC(=O)N([C@H](C)CO)C[C@H](C)[C@@H](CN(C)Cc2ccc(-c4ccccc4)cc2)O3)cc1 | · | -1.3 | ·
C[C@@H]1CCCCO[C@H](CN(C)Cc2ccc(Cl)c(Cl)c2)[C@@H](C)CN([C@H](C)CO)C(=O)c2cc(NC(=O)Nc3ccccc3)ccc2O1 | -9.0 | -1.3 | 76.4*
C[C@H](CO)N1C[C@H](C)[C@H](CN(C)S(C)(=O)=O)Oc2ncc(C#Cc3cccc(F)c3)cc2C1=O | · | · | -5.7
CC(C)(C)OC(=O)NC1(/C=N/NC(=O)CCCCCC(=O)O)CCCC1 | 3.9 | -0.4 | -14.6
CC(C)(C)OC(=O)NC1(/C=N/NC(=O)c2ccccn2)CCCC1 | 10.6 | · | -10.2
O=C(O)CNS(=O)(=O)c1ccccc1 | · | 0.6 | ·
O=C(CCCCCC(=O)N/N=C/c1ccc(OCCO)cc1)NO | · | 0.7 | ·
Cc1ccccc1/C=N/NC(=O)c1cccc(C(=O)NO)c1 | -2.8 | -1.8 | -20.3
C[C@H]1CN([C@@H](C)CO)C(=O)c2cccc(NC(=O)CCCCCC(=O)Nc3ccccc3N)c2O[C@@H]1CN(C)Cc1ccccc1 | · | 0.1 | ·
C[C@@H]1CN([C@@H](C)CO)C(=O)c2cc(NC(=O)Nc3ccccc3)ccc2O[C@@H](C)CCCCO[C@H]1CN(C)Cc1ccc(Cl)c(Cl)c1 | · | 0.1 | ·
C[C@@H]1CN([C@H](C)CO)C(=O)Cc2cc(NC(=O)Cc3cn(C)c4ccccc34)ccc2O[C@@H]1CN(C)Cc1ccc(Cl)c(Cl)c1 | -39.5 | 0.8 | 68.6*
C[C@@H]1CN([C@H](C)CO)C(=O)Cc2cc(NS(=O)(=O)c3cccs3)ccc2O[C@@H]1CN(C)S(=O)(=O)c1ccc(F)cc1 | -4.3 | · | 60.3*
O=C(NO)c1cccc(C(=O)N/N=C/c2ccc(Br)cc2)c1 | -9.5 | · | 4.1
SMILES | INS-1E ATP HTS | A1 apoptosis 2 | T cruzi intra
O=C(N/N=C/c1ccc(F)cc1)c1ccccc1O | -20.4 | -3.9 | -17.6
C[C@@H]1CN([C@H](C)CO)C(=O)c2cc(NC(=O)Nc3ccc(C(F)(F)F)cc3)ccc2O[C@@H](C)CCCCO[C@H]1CN(C)Cc1ccc2c(c1)OCO2 | · | 0.9 | ·
COC(=O)CCCCCCC(=O)N/N=C/c1ccc(S(=O)(=O)O)o1 | 3.9 | -0.3 | -19.1
Cc1ccc(S(=O)(=O)Nc2ccc3c(c2)CC(=O)N([C@@H](C)CO)C[C@H](C)[C@H](CN(C)Cc2ccc(-c4ccccc4)cc2)O3)cc1 | -32.4 | 0.2 | 26.5
COC(=O)[C@]1(Cc2ccccc2N=[N+]=[N-])N=C(c2ccc(OCCCO)cc2)O[C@@H]1c1ccccc1N=[N+]=[N-] | · | -0.1 | ·
Cc1ccc(S(=O)(=O)Nc2ccc3c(c2)CC(=O)N([C@@H](C)CO)C[C@@H](C)[C@@H](CN(C)Cc2ccc(Oc4ccccc4)cc2)O3)cc1 | -18.9 | · | 69.6*
C[C@@H]1CN([C@H](C)CO)C(=O)c2cccc(NC(=O)Nc3ccc(F)cc3)c2O[C@H]1CN(C)Cc1ccc(C(F)(F)F)cc1 | -31.0 | 0.6 | 31.4
COc1ccc(S(=O)(=O)N(C)C[C@H]2Oc3c(NC(=O)Nc4ccc(C(F)(F)F)cc4)cccc3C(=O)N([C@@H](C)CO)C[C@@H]2C)cc1 | -38.9 | -0.7 | 69.8*
C[C@H]1CN([C@@H](C)CO)C(=O)c2cc(NS(=O)(=O)c3ccc(Cl)cc3)ccc2O[C@H]1CN(C)Cc1ccc(C(F)(F)F)cc1 | · | -0.5 | ·
C[C@@H]1CN([C@@H](C)CO)C(=O)Cc2cc(NC(=O)C3CC3)ccc2O[C@@H]1CN(C)Cc1ccc(C(F)(F)F)cc1 | -4.1 | 0.2 | -12.9
COc1cccc(S(=O)(=O)N(C)C[C@@H]2Oc3ncc(C#Cc4ccccc4)cc3C(=O)N([C@H](C)CO)C[C@@H]2C)c1 | · | -1.4 | 61.6*
C[C@@H]1CN([C@H](C)CO)C(=O)c2cccc(NC(=O)C3CCCCC3)c2O[C@H]1CN(C)Cc1ccc(C(F)(F)F)cc1 | -53.9 | · | 78.3*
COC(=O)CCCCCCC(=O)N/N=C/c1cccc(O)c1O | -16.8 | 1.0 | 40.8
C[C@H]1CN([C@@H](C)CO)C(=O)c2cc(NC(=O)Nc3ccc(C(F)(F)F)cc3)ccc2O[C@@H]1CN(C)Cc1ccc(C(F)(F)F)cc1 | · | ? | 71.9*
COc1ccc(NC(=O)Nc2ccc3c(c2)CC(=O)N([C@@H](C)CO)C[C@@H](C)[C@@H](CN(C)Cc2ccc(Oc4ccccc4)cc2)O3)cc1 | -12.3 | 2.2 | 60.3*
C[C@H]1CN([C@@H](C)CO)C(=O)Cc2cc(NC(=O)Nc3cccc4ccccc34)ccc2O[C@@H]1CN(C)Cc1ccc(C(F)(F)F)cc1 | -52.0 | -0.3 | 69.2*
NC(=O)COc1ccc(/C=N/NC(=O)CCCCC(=O)NO)cc1 | 3.7 | 0.9 | -4.3

Bioassay records (PubChem BioAssay)
